The source of these data is ChEMBL document CHEMBL1250484, “Synthesis and antioxidant activity of quinolinobenzothiazinones” (2010).

Test [1] in a line: Antioxidant activity assessed as ABTS radical scavenging activity after 4 mins. The test is classed as functional. In short, it runs like this: (§1)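 ABTS radical cation made from 7 mM ABTS in deionized water plus potassium persulphate (2.45 mM), kept dark at room temperature 12–16 h, then diluted with ethanol to A734 0.700 ± 0.020. 1 ml of this added to 10 µl compound; absorbance at 734 nm read at 30 °C at 1–6 min after mixing. Triplicate determinations.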

Test [2] is described as follows: Antioxidant activity assessed as ABTS radical scavenging activity after 1 min. The format is functional. Put shortly: as §1
A short description of test [3]: Antioxidant activity assessed as ABTS radical scavenging activity after 2 mins. The test is classed as functional. In short, it runs like this:
as §1

In test [4] the test system is Radical scavenging activity. Kind of test: Antioxidant activity assessed as DPPH radical scavenging activity at 1 mg/ml. The format is functional. In short, it runs like this: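 Compound stock 1 mg/ml in methanol; 50 µl added to 5 ml 0.004% methanolic DPPH. Incubated 30 min in dark at room temperature, absorbance at 517 nm against blank. Percent inhibition calculated by formula; triplicate.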

For test [5], the species on record is Mus musculus. Kind of test: Antioxidant activity in Swiss albino mouse assessed as lipid peroxidation level measured per mg of tissue after 7 days. The test is classed as functional, organism-based. Put shortly:
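Male random-bred Swiss albino mice (24 ± 2 g) dosed orally once daily for 7 days with compound in 0.1 ml double-distilled water; controls water only. Liver perfused with cold 0.9% NaCl, homogenized 10% w/v in tris-KCl pH 7.4. TBARS: sample with tris-KCl, 30% TCA, 52 mM TBA, 25 min at 80 °C, centrifuged; supernatant read at 531.8 nm, expressed as malondialdehyde per mg protein.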

Test [6] can be described thus: Antioxidant activity assessed as ABTS radical scavenging activity after 6 mins. The test is classed as functional. In short, it runs like this:
as §1

For test [7], the species on record is Mus musculus. In words: Antioxidant activity in Swiss albino mouse assessed as reduced glutathione level measured per mg of tissue after 7 days. The test is classed as functional. Put shortly:
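Male Swiss albino mice (24 ± 2 g) given compound orally in 0.1 ml double-distilled water daily for 7 days; controls got water. Perfused liver homogenized 10% w/v in tris-KCl pH 7.4, precipitated with 25% TCA, centrifuged. 0.1 ml supernatant mixed with 2 ml 0.6 mM DTNB and 0.9 ml […] pH 8.0; absorbance at 412 nm for GSH.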

For `Cc1ccc2[nH]c(=O)c3c(c2c1)Nc1c(C)cccc1S3`, the deltaA is 0.52 in test [1], 0.56 in test [2], 0.52 in test [3] and 0.52 in test [6]. In addition, in test [4], the inhibition came to 8.33%. The Activity in test [5] was found to be 6.69 nmol; in test [7], 4.5 nmol.
`Cc1cccc2c1Nc1c(c(=O)[nH]c3c(C)cccc13)S2`: the deltaA in test [1] stood at 0.61; in test [2], 0.62; in test [3] it was 0.61; in test [6] it was 0.61. Further, in test [4], the inhibition is 2.71%. Also, the Activity in test [5] is 6.72 nmol; in test [7], 4.51 nmol.
Consider `Cc1ccc2[nH]c(=O)c3c(c2c1)Nc1c(cccc1C(F)(F)F)S3`, for which the deltaA in test [1] stood at 0.318; in test [2] it was 0.328; in test [3] it was 0.318; in test [6], 0.318. In test [4], the inhibition amounted to 22.4%. The Activity in test [5] is 6.53 nmol; in test [7], 4.9 nmol.
With `Cc1ccc2[nH]c(=O)c3c(c2c1)Nc1ccc(Br)cc1S3`, the deltaA in test [1] turned out to be 0.406; in test [2] it was 0.412; in test [3], 0.406; in test [6], 0.406. Also, the inhibition in test [4] was determined as 13.7%. Besides, the Activity in test [5] amounted to 6.42 nmol; in test [7], 5 nmol.
Consider `COc1cccc2c1Nc1c(c(=O)[nH]c3c(OC)cccc13)S2`, for which the deltaA came out at 0.052 in test [1], 0.055 in test [2], 0.052 in test [3] and 0.052 in test [6]. Besides, the inhibition in test [4] worked out at 54.3%. For the same compound, the Activity in test [5] was found to be 6.81 nmol; in test [7] it was 4.8 nmol.
Turning to `COc1cccc2c3c(c(=O)[nH]c12)Sc1cc(Br)ccc1N3`, the deltaA was found to be 0.098 in test [1], 0.141 in test [2], 0.098 in test [3] and 0.095 in test [6]. Further, the inhibition in test [4] is 53.8%. Moreover, the Activity is 6.51 nmol in test [5] and 5.01 nmol in test [7].

One may read the inhibition as the drop in the measured response relative to a control, in per cent.
